Reference: ChEMBL document CHEMBL1125357, “Gonadotropin-releasing hormone antagonists with N omega-triazolylornithine, -lysine, or -p-aminophenylalanine residues at positions 5 and 6” (J Med Chem, 1992)
Converted amounts (≈) assume the structure as drawn. “And” between values parts separate entries of the source, which are not always exact repeats. Equal entries are not always repeated. Starred links: 1 amine or outer side, 2 acyl side, 3 side chain; linkers in the order of their positions; H or OH if unused. Non-standard residues stand in square brackets, D forms with d. Residues, ends and D or L forms follow the SMILES beside them. *: point of attachment. Phe(4-NH(5-NH2triazol-3-yl)) = Nc1nc(Nc2ccc(C[C@H](N)C(=O)O)cc2)n[nH]1; dNva(5-oxo-5-(4-MeOPh)) = COc1ccc(C(=O)CC[C@@H](N)C(=O)O)cc1; X1 = Nc1nc(Nc2ccc(C[C@@H](N[*:1])C(=O)[*:2])cc2)n[nH]1; d(hArg(Et2)) = CCN=C(NCC)NCCCC[C@@H](N)C(=O)O; hArg(Et2) = CCN=C(NCC)NCCCC[C@H](N)C(=O)O; Triazol3yl(1,2,4-5-NH2) = Nc1nc(*)n[nH]1; dPhe(4-Cl) = N[C@H](Cc1ccc(Cl)cc1)C(=O)O; d2Nal = N[C@H](Cc1ccc2ccccc2c1)C(=O)O; Lys(iPr) = CC(C)NCCCC[C@H](N)C(=O)O; NMeY = CN[C@@H](Cc1ccc(O)cc1)C(=O)O; dCit = NC(=O)NCCC[C@@H](N)C(=O)O; d3Pal = N[C@H](Cc1cccnc1)C(=O)O; NMeL = CN[C@@H](CC(C)C)C(=O)O; Nicotinoyl = O=C(c1cccnc1)*; dOrn = NCCC[C@@H](N)C(=O)O; Orn = NCCC[C@H](N)C(=O)O

Assays:
[1] = species: Homo sapiens; assay: In vitro antagonistic potency relative to Ac-delta-3-Pro1-(D)Fpa2-(D)Trp3,6]GnRH; format: functional
Procedure, shortened: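 Cultured rat pituitary cells. Peptides were scored for inhibition of GnRH-mediated LH secretion, and potency is expressed relative to the standard antagonist [Ac-Δ3-Pro1,DFpa2,DTrp3,6]GnRH (= 1.0).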

[2] = species: Rattus norvegicus; assay: The compound was tested in vitro for the histamine release; format: functional; details: read-out: ED50 (the source's name)
[3] = species: Rattus norvegicus; assay: Antiovulatory activity measured in rat; format: functional; set-up: unit: ug/rat
Procedure, shortened: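 Corbin–Beattie rat antiovulatory assay. Cycling female rats of 250-300 g were given a single sc injection of peptide at noon on proestrus. Vehicle was saline or 5% DMSO in saline (200 μL), or corn oil where flagged. Result is expressed as dose in μg/rat with the number of rats ovulating over the number treated.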

[4] = Retention time of the compound; format: ADME
Procedure, shortened: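 Peptide (0.5 mg/mL, 10 μL) was loaded in TEAP pH 7.0/CH3CN (76/24), acidified with H3PO4 where insoluble. Elution used a 30-48% CH3CN gradient over 30 min at 1.5 mL/min. Retention time is reported in minutes.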

Row | SMILES | Potency [1] | EC50 [2] | AOA [3] | RT [4]
1 | CC(=O)N[C@H](Cc1ccc2ccccc2c1)C(=O)N[C@H](Cc1ccc(Cl)cc1)C(=O)N[C@H](Cc1cccnc1)C(=O)N[C@@H](CO)C(=O)N[C@@H](CCCCNc1n[nH]c(N)n1)C(=O)N[C@H](CCCCNc1n[nH]c(N)n1)C(=O)N[C@@H](CC(C)C)C(=O)N[C@@H](CCCCNC(C)C)C(=O)N1CCC[C@H]1C(=O)NCC(N)=O | 0.12 | 66 µg/mL (≈ 43.1 µM) | 1 and 2.5 | –
2 | CC(=O)N[C@H](Cc1ccc2ccccc2c1)C(=O)N[C@H](Cc1ccc(Cl)cc1)C(=O)N[C@H](Cc1cccnc1)C(=O)N[C@@H](CO)C(=O)N[C@@H](CCCN=C(N)N)C(=O)N[C@H](Cc1cccnc1)C(=O)N[C@@H](CC(C)C)C(=O)N[C@@H](CCCN=C(N)N)C(=O)N1CCC[C@H]1C(=O)N[C@H](C)C(N)=O | 0.91 | 2.9 µg/mL (≈ 2.05 µM) | 0.5 and 1 | –
3 | CC(=O)N[C@H](Cc1ccc2ccccc2c1)C(=O)N[C@H](Cc1ccc(Cl)cc1)C(=O)N[C@H](Cc1cccnc1)C(=O)N[C@@H](CO)C(=O)N[C@@H](Cc1ccc(O)cc1)C(=O)N[C@H](Cc1cccnc1)C(=O)N[C@@H](CC(C)C)C(=O)N[C@@H](CCCCNC(C)C)C(=O)N1CCC[C@H]1C(=O)N[C@H](C)C(N)=O [listing 1 of 2 here] | – | – | – | 16.3 min
4 | CC(=O)N[C@H](Cc1ccc2ccccc2c1)C(=O)N[C@H](Cc1ccc(Cl)cc1)C(=O)N[C@H](Cc1cccnc1)C(=O)N[C@@H](CO)C(=O)N[C@@H](Cc1ccc(O)cc1)C(=O)N[C@H](Cc1cccnc1)C(=O)N[C@@H](CC(C)C)C(=O)N[C@@H](CCCCNC(C)C)C(=O)N1CCC[C@H]1C(=O)N[C@H](C)C(N)=O [listing 2 of 2 here] | 1.3 | 34 µg/mL (≈ 23.7 µM) | 1 and 2.5 | –
5 | CC(=O)N[C@H](Cc1ccc2ccccc2c1)C(=O)N[C@H](Cc1ccc(Cl)cc1)C(=O)N[C@H](Cc1cccnc1)C(=O)N[C@@H](CO)C(=O)N[C@@H](CCCCNC(=O)c1cccnc1)C(=O)N[C@H](CCCCNC(=O)c1cccnc1)C(=O)N[C@@H](CC(C)C)C(=O)N[C@@H](CCCCNC(C)C)C(=O)N1CCC[C@H]1C(=O)N[C@H](C)C(N)=O (Ac-[d2Nal][dPhe(4-Cl)][d3Pal]SK(Nicotinoyl)[dK](Nicotinoyl)L[Lys(iPr)]P[dA]-NH2) | 0.66 | > 300 µg/mL | 1 and 1.5 | –
6 | CC(=O)N[C@H](Cc1ccc2ccccc2c1)C(=O)N[C@H](Cc1ccc(Cl)cc1)C(=O)N[C@H](Cc1cccnc1)C(=O)N[C@@H](CO)C(=O)N[C@@H](CCCCNc1n[nH]c(N)n1)C(=O)N[C@H](CCCCNc1n[nH]c(N)n1)C(=O)N[C@@H](CC(C)C)C(=O)N[C@@H](CCCCNC(C)C)C(=O)N1CCC[C@H]1C(=O)N[C@H](C)C(N)=O (Ac-[d2Nal][dPhe(4-Cl)][d3Pal]SK(Triazol3yl(1,2,4-5-NH2))[dK](Triazol3yl(1,2,4-5-NH2))L[Lys(iPr)]P[dA]-NH2) | 0.23 | 139 µg/mL (≈ 90 µM) | 2 | –
7 | COc1ccc(C(=O)CC[C@@H](NC(=O)[C@H](CCCN=C(N)N)NC(=O)[C@H](CO)NC(=O)[C@@H](Cc2cccnc2)NC(=O)[C@@H](Cc2ccc(Cl)cc2)NC(=O)[C@@H](Cc2ccc3ccccc3c2)NC(C)=O)C(=O)N[C@@H](CC(C)C)C(=O)N[C@@H](CCCN=C(N)N)C(=O)N2CCC[C@H]2C(=O)N[C@H](C)C(N)=O)cc1 (Ac-[d2Nal][dPhe(4-Cl)][d3Pal]SR[dNva(5-oxo-5-(4-MeOPh))]LRP[dA]-NH2) | 1 | 1.8 µg/mL (≈ 1.21 µM) | 0.5 and 1.5 | –
8 | CCN=C(NCC)NCCCC[C@H](NC(=O)[C@H](CC(C)C)NC(=O)[C@@H](CCCCNC(=NCC)NCC)NC(=O)[C@H](Cc1ccc(O)cc1)NC(=O)[C@H](CO)NC(=O)[C@@H](Cc1cccnc1)NC(=O)[C@@H](Cc1ccc(Cl)cc1)NC(=O)[C@@H](Cc1ccc2ccccc2c1)NC(C)=O)C(=O)N1CCC[C@H]1C(=O)N[C@H](C)C(N)=O (Ac-[d2Nal][dPhe(4-Cl)][d3Pal]SY[d(hArg(Et2))]L[hArg(Et2)]P[dA]-NH2) | 2.17 | 11 µg/mL (≈ 7 µM) | 2.5 | –
9 | CC(=O)N[C@H](Cc1ccc2ccccc2c1)C(=O)N[C@H](Cc1ccc(Cl)cc1)C(=O)N[C@H](Cc1cccnc1)C(=O)N[C@@H](CO)C(=O)N[C@@H](Cc1ccc(O)cc1)C(=O)N[C@H](CCCNC(N)=O)C(=O)N[C@@H](CC(C)C)C(=O)N[C@@H](CCCNC(=N)N)C(=O)N1CCC[C@H]1C(=O)N[C@H](C)C(N)=O (Ac-[d2Nal][dPhe(4-Cl)][d3Pal]SY[dCit]LRP[dA]-NH2) | – | – | – | 10.1 min
10 | CC(=O)N[C@H](Cc1ccc2ccccc2c1)C(=O)N[C@H](Cc1ccc(Cl)cc1)C(=O)N[C@H](Cc1cccnc1)C(=O)N[C@@H](CO)C(=O)N[C@@H](Cc1ccc(O)cc1)C(=O)N[C@H](CCCNC(N)=O)C(=O)N[C@@H](CC(C)C)C(=O)N[C@@H](CCCN=C(N)N)C(=O)N1CCC[C@H]1C(=O)N[C@H](C)C(N)=O (Ac-[d2Nal][dPhe(4-Cl)][d3Pal]SY[dCit]LRP[dA]-NH2) | 1.56 | 2.1 µg/mL (≈ 1.47 µM) | 1 and 2 | –
11 | CC(=O)N[C@H](Cc1ccc2ccccc2c1)C(=O)N[C@H](Cc1ccc(Cl)cc1)C(=O)N[C@H](Cc1cccnc1)C(=O)N[C@@H](CO)C(=O)N(C)[C@@H](Cc1ccc(O)cc1)C(=O)N[C@H](CCCCNC(=O)c1cccnc1)C(=O)N[C@@H](CC(C)C)C(=O)N[C@@H](CCCCNC(C)C)C(=O)N1CCC[C@H]1C(=O)N[C@H](C)C(N)=O (Ac-[d2Nal][dPhe(4-Cl)][d3Pal]S[NMeY][dK](Nicotinoyl)L[Lys(iPr)]P[dA]-NH2) | 1.42 | 22 µg/mL (≈ 14.3 µM) | – | –
12 | CC(=O)N[C@H](Cc1ccc2ccccc2c1)C(=O)N[C@H](Cc1ccc(Cl)cc1)C(=O)N[C@H](Cc1cccnc1)C(=O)N[C@@H](CO)C(=O)N[C@@H](CCCNc1n[nH]c(N)n1)C(=O)N[C@H](CCCNc1n[nH]c(N)n1)C(=O)N[C@@H](CC(C)C)C(=O)N[C@@H](CCCCNC(C)C)C(=O)N1CCC[C@H]1C(=O)N[C@H](C)C(N)=O (Ac-[d2Nal][dPhe(4-Cl)][d3Pal]S[Orn](Triazol3yl(1,2,4-5-NH2))[dOrn](Triazol3yl(1,2,4-5-NH2))L[Lys(iPr)]P[dA]-NH2) | 0.2 | 158 µg/mL (≈ 104 µM) | 2 | –
13 | CC(=O)N[C@H](Cc1ccc2ccccc2c1)C(=O)N[C@H](Cc1ccc(Cl)cc1)C(=O)N[C@H](Cc1cccnc1)C(=O)N[C@@H](CO)C(=O)N[C@@H](Cc1ccc(Nc2n[nH]c(N)n2)cc1)C(=O)N[C@H](Cc1ccc(Nc2n[nH]c(N)n2)cc1)C(=O)N[C@@H](CC(C)C)C(=O)N[C@@H](CCCCNC(C)C)C(=O)N1CCC[C@H]1C(=O)NCC(N)=O (Ac-[d2Nal][dPhe(4-Cl)][d3Pal]S[Phe(4-NH(5-NH2triazol-3-yl))][X1]L[Lys(iPr)]PG-NH2) [listing 1 of 2 here] | – | – | – | 8.45 min
14 | CC(=O)N[C@H](Cc1ccc2ccccc2c1)C(=O)N[C@H](Cc1ccc(Cl)cc1)C(=O)N[C@H](Cc1cccnc1)C(=O)N[C@@H](CO)C(=O)N[C@@H](Cc1ccc(Nc2n[nH]c(N)n2)cc1)C(=O)N[C@H](Cc1ccc(Nc2n[nH]c(N)n2)cc1)C(=O)N[C@@H](CC(C)C)C(=O)N[C@@H](CCCCNC(C)C)C(=O)N1CCC[C@H]1C(=O)NCC(N)=O (Ac-[d2Nal][dPhe(4-Cl)][d3Pal]S[Phe(4-NH(5-NH2triazol-3-yl))][X1]L[Lys(iPr)]PG-NH2) [listing 2 of 2 here] | 1 | 28 µg/mL (≈ 17.5 µM) | 1 | –
15 | CC(=O)N[C@H](Cc1ccc2ccccc2c1)C(=O)N[C@H](Cc1ccc(Cl)cc1)C(=O)N[C@H](Cc1cccnc1)C(=O)N[C@@H](CO)C(=O)N[C@@H](Cc1ccc(Nc2n[nH]c(N)n2)cc1)C(=O)N[C@H](Cc1ccc(Nc2n[nH]c(N)n2)cc1)C(=O)N[C@@H](CC(C)C)C(=O)N[C@@H](CCCCNC(C)C)C(=O)N1CCC[C@H]1C(=O)N[C@H](C)C(N)=O (Ac-[d2Nal][dPhe(4-Cl)][d3Pal]S[Phe(4-NH(5-NH2triazol-3-yl))][X1]L[Lys(iPr)]P[dA]-NH2) [listing 1 of 2 here] | – | – | – | 9 min
16 | CC(=O)N[C@H](Cc1ccc2ccccc2c1)C(=O)N[C@H](Cc1ccc(Cl)cc1)C(=O)N[C@H](Cc1cccnc1)C(=O)N[C@@H](CO)C(=O)N[C@@H](Cc1ccc(Nc2n[nH]c(N)n2)cc1)C(=O)N[C@H](Cc1ccc(Nc2n[nH]c(N)n2)cc1)C(=O)N[C@@H](CC(C)C)C(=O)N[C@@H](CCCCNC(C)C)C(=O)N1CCC[C@H]1C(=O)N[C@H](C)C(N)=O (Ac-[d2Nal][dPhe(4-Cl)][d3Pal]S[Phe(4-NH(5-NH2triazol-3-yl))][X1]L[Lys(iPr)]P[dA]-NH2) [listing 2 of 2 here] | 1.3 | 224 µg/mL (≈ 139 µM) | 0.5 and 1 | –
17 | CC(=O)N[C@H](Cc1ccc2ccccc2c1)C(=O)N[C@H](Cc1ccc(Cl)cc1)C(=O)N[C@H](Cc1cccnc1)C(=O)N[C@@H](CO)C(=O)N[C@@H](Cc1ccc(Nc2n[nH]c(N)n2)cc1)C(=O)N[C@H](Cc1ccc(Nc2n[nH]c(N)n2)cc1)C(=O)N(C)[C@@H](CC(C)C)C(=O)N[C@@H](CCCCNC(C)C)C(=O)N1CCC[C@H]1C(=O)N[C@H](C)C(N)=O (Ac-[d2Nal][dPhe(4-Cl)][d3Pal]S[Phe(4-NH(5-NH2triazol-3-yl))][X1][NMeL][Lys(iPr)]P[dA]-NH2) [listing 1 of 2 here] | – | – | – | 10.6 min
18 | CC(=O)N[C@H](Cc1ccc2ccccc2c1)C(=O)N[C@H](Cc1ccc(Cl)cc1)C(=O)N[C@H](Cc1cccnc1)C(=O)N[C@@H](CO)C(=O)N[C@@H](Cc1ccc(Nc2n[nH]c(N)n2)cc1)C(=O)N[C@H](Cc1ccc(Nc2n[nH]c(N)n2)cc1)C(=O)N(C)[C@@H](CC(C)C)C(=O)N[C@@H](CCCCNC(C)C)C(=O)N1CCC[C@H]1C(=O)N[C@H](C)C(N)=O (Ac-[d2Nal][dPhe(4-Cl)][d3Pal]S[Phe(4-NH(5-NH2triazol-3-yl))][X1][NMeL][Lys(iPr)]P[dA]-NH2) [listing 2 of 2 here] | 1.6 | 34 µg/mL (≈ 20.9 µM) | 0.5 and 1 | –
